# What was measured:
# HOP-62 = experiment: Antiproliferative activity against human HOP-62 cells assessed as cell growth inhibition; assay type: functional
# How it was run: (§1)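 NCI 60 cell line screen. Five concentrations (100, 10, 1, 0.1 and 0.01 µM) with 48 h drug exposure. GI50 is the molar concentration giving 50% growth inhibition; TGI and LC50 were also derived.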
# Hs-578T = experiment: Antiproliferative activity against human Hs-578T cells assessed as cell growth inhibition; assay type: functional; how it was run: as §1
# EKVX = experiment: Antiproliferative activity against human EKVX cells assessed as cell growth inhibition; assay type: functional; how it was run: as §1
# MDA-MB-435 = experiment: Antiproliferative activity against human MDA-MB-435 cells assessed as cell growth inhibition; assay type: functional; how it was run: as §1
# HT-29 [1] = experiment: Antiproliferative activity against human HT-29 cells assessed as reduction in cell viability after 72 hrs by alamar blue assay; assay type: functional, cell-based; details: HT-29, 72 h
# How it was run: (§2)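 Cells seeded at 5 x 10^3/well (MCF-7) or 1 x 10^4/well (HT-29, HEK-293T) and treated after 24 h with serial dilutions (0.001-100 µM) in 1% v/v ethanol vehicle. Alamar Blue 10% v/v added at 72 h, then 3-5 h at 37 °C in the dark; fluorescence ex 530/em 590 nm. Viability relative to vehicle; IC50 from dose-response curves; mean of three experiments in triplicate.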
# HCT-116 = experiment: Antiproliferative activity against human HCT-116 cells assessed as cell growth inhibition; assay type: functional; how it was run: as §1
# SK-MEL-28 = experiment: Antiproliferative activity against human SK-MEL-28 cells assessed as cell growth inhibition; assay type: functional
# How it was run: (§3)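 NCI60 cell line screen: cells exposed for 48 h to five concentrations (100, 10, 1, 0.1 and 0.01 µM). GI50 is the molar concentration giving 50% growth inhibition; TGI and LC50 were also determined.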
# MDA-MB-231 = experiment: Antiproliferative activity against human MDA-MB-231 cells assessed as cell growth inhibition; assay type: functional; how it was run: as §1
# OVCAR-3 = experiment: Antiproliferative activity against human OVCAR-3 cells assessed as cell growth inhibition; assay type: functional; how it was run: as §1
# [2] = Antiproliferative activity against human NCI-H332M cells assessed as cell growth inhibition; assay type: functional; how it was run: as §1
# U-251 = experiment: Antiproliferative activity against human U251 cells assessed as cell growth inhibition; assay type: functional; how it was run: as §3
# PC-3 = experiment: Antiproliferative activity against human PC-3 cells assessed as cell growth inhibition; assay type: functional; how it was run: as §1
# SK-MEL-2 = experiment: Antiproliferative activity against human SK-MEL-2 cells assessed as cell growth inhibition; assay type: functional; how it was run: as §3
# MCF7 [3] = experiment: Antiproliferative activity against human MCF7 cells assessed as reduction in cell viability after 72 hrs by alamar blue assay; assay type: functional, cell-based; details: MCF7, 72 h; how it was run: as §2
# Malme-3M = experiment: Antiproliferative activity against human Malme-3M cells assessed as cell growth inhibition; assay type: functional; how it was run: as §1
# [4] = test system: UDP-glucuronosyltransferases (UGTs); experiment: Metabolic stability in human liver microsomes assessed as UGT-mediated N-glucuronidation by measuring half life at 3 uM measured up to 45 mins by LC-MS/MS analysis; assay type: ADME; details: microsomes, 0.75 h, 3 µM
# How it was run: (§4)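 Pooled human liver microsomes (0.5 mg/mL protein final) with alamethicin (25 µg/mg) in 0.1 M phosphate pH 7.4, compound 3 µM final (0.25% DMSO), preincubated 37 °C. Reaction started with UDPGA (1 mM final). Sampled at 0, 5, 15, 30, 45 min into methanol, analysed by LC-MS/MS. Minus-UDPGA control run 45 min. Single incubations; t½ and CLint taken from the elimination rate constant.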
# MOLT-4 = experiment: Antiproliferative activity against human MOLT-4 cells assessed as cell growth inhibition; assay type: functional; how it was run: as §1
# A549 = experiment: Antiproliferative activity against human A549 cells assessed as cell growth inhibition; assay type: functional; how it was run: as §1
# IGROV-1 = experiment: Antiproliferative activity against human IGROV-1 cells assessed as cell growth inhibition; assay type: functional; how it was run: as §1
# SN12C = experiment: Antiproliferative activity against human SN12C cells assessed as cell growth inhibition; assay type: functional; how it was run: as §3
# LOX IMVI = experiment: Antiproliferative activity against human LOX IMVI cells assessed as cell growth inhibition; assay type: functional; how it was run: as §1
# KM12 = experiment: Antiproliferative activity against human KM12 cells assessed as cell growth inhibition; assay type: functional; how it was run: as §1
# HCC 2998 = experiment: Antiproliferative activity against human HCC-2998 cells assessed as cell growth inhibition; assay type: functional; how it was run: as §1
# [5] = Selectivity index, ratio of IC50 for human MCF7 cells to IC50 for human HT-29 cells assessed as reduction in cell viability after 72 hrs by alamar blue assay; assay type: functional
# CAKI-1 = experiment: Antiproliferative activity against human […] cells assessed as cell growth inhibition; assay type: functional; how it was run: as §1
# SK-MEL-5 = experiment: Antiproliferative activity against human SK-MEL-5 cells assessed as cell growth inhibition; assay type: functional; how it was run: as §3
# NCI-H522 = experiment: Antiproliferative activity against human […] cells assessed as cell growth inhibition; assay type: functional; how it was run: as §1
# DU-145 = experiment: Antiproliferative activity against human DU-145 cells assessed as cell growth inhibition; assay type: functional; how it was run: as §1
# SW-620 = experiment: Antiproliferative activity against human SW-620 cells assessed as cell growth inhibition; assay type: functional; how it was run: as §3
# ACHN = experiment: Antiproliferative activity against human ACHN cells assessed as cell growth inhibition; assay type: functional; how it was run: as §1
# HOP-92 = experiment: Antiproliferative activity against human HOP-92 cells assessed as cell growth inhibition; assay type: functional; how it was run: as §1
# HT-29 [6] = experiment: Antiproliferative activity against human HT-29 cells assessed as cell growth inhibition; assay type: functional; how it was run: as §1
# BT-549 = experiment: Antiproliferative activity against human BT-549 cells assessed as cell growth inhibition; assay type: functional; how it was run: as §1
# SNB-75 = experiment: Antiproliferative activity against human SNB-75 cells assessed as cell growth inhibition; assay type: functional; how it was run: as §3
# T47D = experiment: Antiproliferative activity against human T47D cells assessed as cell growth inhibition; assay type: functional; how it was run: as §3
# SR = experiment: Antiproliferative activity against human SR cells assessed as cell growth inhibition; assay type: functional; how it was run: as §3
# A498 = experiment: Antiproliferative activity against human A498 cells assessed as cell growth inhibition; assay type: functional; how it was run: as §1
# COLO 205 = experiment: Antiproliferative activity against human COLO 205 cells assessed as cell growth inhibition; assay type: functional; how it was run: as §1
# [7] = test system: UDP-glucuronosyltransferases (UGTs); experiment: Metabolic stability in human liver microsomes assessed as UGT-mediated N-glucuronidation by measuring intrinsic clearance at 3 uM measured up to 45 mins by LC-MS/MS analysis; assay type: ADME; details: microsomes, 0.75 h, 3 µM; how it was run: as §4
# 786-0 = experiment: Antiproliferative activity against human 786-0 cells assessed as cell growth inhibition; assay type: functional; how it was run: as §1
# UO-31 = experiment: Antiproliferative activity against human UO-31 cells assessed as cell growth inhibition; assay type: functional; how it was run: as §3
# K562 = experiment: Antiproliferative activity against human K-562 cells assessed as cell growth inhibition; assay type: functional; how it was run: as §1
# RPMI-8226 = experiment: Antiproliferative activity against human RPMI-8226 cells assessed as cell growth inhibition; assay type: functional; how it was run: as §1
# MDA-MB-468 = experiment: Antiproliferative activity against human MDA-MB-468 cells assessed as cell growth inhibition; assay type: functional; how it was run: as §1
# OVCAR-8 = experiment: Antiproliferative activity against human OVCAR-8 cells assessed as cell growth inhibition; assay type: functional; how it was run: as §1
# OVCAR-5 = experiment: Antiproliferative activity against human OVCAR-5 cells assessed as cell growth inhibition; assay type: functional; how it was run: as §1
# SK-OV-3 = experiment: Antiproliferative activity against human SK-OV-3 cells assessed as cell growth inhibition; assay type: functional; how it was run: as §3
# M14 = experiment: Antiproliferative activity against human M14 cells assessed as cell growth inhibition; assay type: functional; how it was run: as §1
# NCI-H226 = experiment: Antiproliferative activity against human NCI-H226 cells assessed as cell growth inhibition; assay type: functional; how it was run: as §1
# SF-295 = experiment: Antiproliferative activity against human SF295 cells assessed as cell growth inhibition; assay type: functional; how it was run: as §1
# UACC-62 = experiment: Antiproliferative activity against human UACC-62 cells assessed as cell growth inhibition; assay type: functional; how it was run: as §3
# NCI-H23 = experiment: Antiproliferative activity against human NCI-H23 cells assessed as cell growth inhibition; assay type: functional; how it was run: as §1
# NCI/ADR-RES = experiment: Antiproliferative activity against human NCI/ADR-RES cells assessed as cell growth inhibition; assay type: functional; how it was run: as §1
# HL-60 = experiment: Antiproliferative activity against human HL60 cells assessed as cell growth inhibition; assay type: functional; how it was run: as §1
# CCRF-CEM = experiment: Antiproliferative activity against human CCRF-CEM cells assessed as cell growth inhibition; assay type: functional; how it was run: as §1
# TK-10 = experiment: Antiproliferative activity against human TK-10 cells assessed as cell growth inhibition; assay type: functional; how it was run: as §3
# SF-539 = experiment: Antiproliferative activity against human SF539 cells assessed as cell growth inhibition; assay type: functional; how it was run: as §3
# OVCAR-4 = experiment: Antiproliferative activity against human OVCAR-4 cells assessed as cell growth inhibition; assay type: functional; how it was run: as §1
# SNB-19 = experiment: Antiproliferative activity against human SNB-19 cells assessed as cell growth inhibition; assay type: functional; how it was run: as §3
# NCI-H460 = experiment: Antiproliferative activity against human NCI-H460 cells assessed as cell growth inhibition; assay type: functional; how it was run: as §1
# SF-268 = experiment: Antiproliferative activity against human SF-268 cells assessed as cell growth inhibition; assay type: functional; how it was run: as §1
# MCF7 [8] = experiment: Antiproliferative activity against human MCF7 cells assessed as cell growth inhibition; assay type: functional; how it was run: as §1
# HCT-15 = experiment: Antiproliferative activity against human HCT-15 cells assessed as cell growth inhibition; assay type: functional; how it was run: as §1
compound,measurement,setting,value
COc1ccc([C@H]2[C@H](c3ccccc3)C(=O)N2c2cc(OC)c(OC)c(OC)c2)cc1F,GI50,HOP-62,37.9 nM
same,GI50,Hs-578T,43.4 nM
same,GI50,EKVX,77.6 nM
same,GI50,MDA-MB-435,18.7 nM
same,IC50,HT-29 [1],9 nM
same,GI50,HCT-116,32.4 nM
same,GI50,SK-MEL-28,1370 nM
same,GI50,MDA-MB-231,45.2 nM
same,GI50,OVCAR-3,28 nM
same,GI50,[2],68.7 nM
same,GI50,U-251,35.9 nM
same,GI50,PC-3,40.3 nM
same,GI50,SK-MEL-2,35.4 nM
same,IC50,MCF7 [3],17 nM
same,GI50,Malme-3M,> 100000 nM
same,t1/2,[4],23.5 h
same,GI50,MOLT-4,38.1 nM
same,GI50,A549,36.8 nM
same,GI50,IGROV-1,42.8 nM
same,GI50,SN12C,56.1 nM
same,GI50,LOX IMVI,29.6 nM
same,GI50,KM12,33.1 nM
same,GI50,HCC 2998,39.4 nM
same,Ratio IC50,[5],1.88
same,GI50,CAKI-1,33.2 nM
same,GI50,SK-MEL-5,27.1 nM
same,GI50,NCI-H522,18.6 nM
same,GI50,DU-145,35.4 nM
same,GI50,SW-620,41.9 nM
same,GI50,ACHN,44 nM
same,GI50,HOP-92,2840 nM
same,GI50,HT-29 [6],26 nM
same,GI50,BT-549,26.6 nM
same,GI50,SNB-75,31.4 nM
same,GI50,T47D,> 100000 nM
same,GI50,SR,37.3 nM
same,GI50,A498,27 nM
same,GI50,COLO 205,19.4 nM
same,CLH,[7],0.98 µL/min/mg
same,GI50,786-0,31.4 nM
same,GI50,UO-31,77.1 nM
same,GI50,K562,32.1 nM
same,GI50,RPMI-8226,41.3 nM
same,GI50,MDA-MB-468,28.7 nM
same,GI50,OVCAR-8,34.4 nM
same,GI50,OVCAR-5,51.7 nM
same,GI50,SK-OV-3,34.8 nM
same,GI50,M14,22.6 nM
same,GI50,NCI-H226,35 nM
same,GI50,SF-295,29 nM
same,GI50,UACC-62,54.3 nM
same,GI50,NCI-H23,48.9 nM
same,GI50,NCI/ADR-RES,39.4 nM
same,GI50,HL-60,22.3 nM
same,GI50,CCRF-CEM,36.1 nM
same,GI50,TK-10,1680 nM
same,GI50,SF-539,23.4 nM
same,GI50,OVCAR-4,87.1 nM
same,GI50,SNB-19,49.9 nM
same,GI50,NCI-H460,34.4 nM
same,GI50,SF-268,44.3 nM
same,GI50,MCF7 [8],29.6 nM
same,GI50,HCT-15,33.6 nM

# Reference: ChEMBL document CHEMBL4680165, “β-Lactams with antiproliferative and antiapoptotic activity in breast and chemoresistant colon cancer cells” (Eur J Med Chem, 2020)
